Screening data as filed in PubChem BioAssay.
Pemphigus Ab inh – human desmoglein-3 autoantibody binding inhibition. P32926. DSG3-coupled beads, scFv-anti-DSG3-GFP binding, flow cytometry; active compounds read low. binding (percent of control), % at 10 µM. 310,000 tested, 0.48% active;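 active = binding more than 3 SD below its plate's average and above zero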;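 note: hits lower antibody fragment binding to DSG3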
Scp-1 inhibitor – inhibitors of human Scp-1 phosphatase. Recombinant Scp1, phosphopeptide, malachite green phosphate absorbance. inhibition, % at 20 µM. AID 493091. 340,000 tested, 0.88% active. Q9GZU7;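 active = inhibition above about 50% at 20 µM, limit read from the data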
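System: truncated SCP-1 phosphatase (76-261aa); medium: Tris acetate buffer pH 5.5 with MgCl2 and Tween-20; incubation: 45 min room-temperature reaction, 5 min colour, 30 min stabiliser; compound: single 20 µM dose, 1% DMSO; reagent: Phosphorylated 17-residue peptide substrate; read-out: % inhibition at 20 µM; technique: colorimetric free-phosphate detection, absorbance 630 nm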
LMPTP inh – LMPTP (human) inhibition | 360,000 tested, 0.22% active | AID 651560 | inhibition, % at 20 µM | P24666 | recombinant LMPTP-A, OMFP fluorogenic substrate, fluorescence intensity;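 active = compounds that cut the enzyme signal by at least half of the control window in the single-dose screen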
Target sequence (P24666 whole entry, looked up): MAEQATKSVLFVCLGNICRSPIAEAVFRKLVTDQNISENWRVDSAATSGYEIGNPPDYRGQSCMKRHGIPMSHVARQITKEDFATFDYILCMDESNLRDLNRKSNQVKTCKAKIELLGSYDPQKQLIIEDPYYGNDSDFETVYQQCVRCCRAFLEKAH
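Assay system: LMPTP-A phosphatase enzyme | Input: 0.625 nM enzyme | Also added: Fluorogenic phosphatase substrate OMFP at 400 µM final | Compound dosing: One test concentration per compound, 20 µM, with 3% DMSO overall | Schedule: 50 min enzyme reaction at room temperature, protected from light | Signal: Fluorescence intensity | Benchmarks: no-enzyme and uninhibited controls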
STEP block – inhibitors of human striatal-enriched phosphatase STEP; recombinant STEP, OMFP fluorogenic substrate, fluorescence; P54829; 360,000 tested, 0.25% active; inhibition, % at 20 µM;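 active = inhibition at 20 µM, scaled per plate between control wells, above about 37%, limit read from the data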
Target sequence (P54829 whole entry, looked up): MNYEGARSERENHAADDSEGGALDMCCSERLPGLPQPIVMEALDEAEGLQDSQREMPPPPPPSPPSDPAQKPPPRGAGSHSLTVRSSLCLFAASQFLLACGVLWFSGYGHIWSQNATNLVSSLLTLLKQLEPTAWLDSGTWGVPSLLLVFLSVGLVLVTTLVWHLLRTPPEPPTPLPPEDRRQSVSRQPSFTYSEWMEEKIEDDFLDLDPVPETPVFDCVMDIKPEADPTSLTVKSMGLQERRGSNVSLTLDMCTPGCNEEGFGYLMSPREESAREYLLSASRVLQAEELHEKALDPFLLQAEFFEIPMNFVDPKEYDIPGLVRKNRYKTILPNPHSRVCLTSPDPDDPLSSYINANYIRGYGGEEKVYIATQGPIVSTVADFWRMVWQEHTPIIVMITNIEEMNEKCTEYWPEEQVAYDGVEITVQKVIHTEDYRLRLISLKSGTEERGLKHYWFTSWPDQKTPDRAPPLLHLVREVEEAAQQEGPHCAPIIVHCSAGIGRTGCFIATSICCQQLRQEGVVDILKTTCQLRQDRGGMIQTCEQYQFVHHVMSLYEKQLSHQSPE
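System: isolated STEP enzyme; schedule: 20 min enzyme reaction at room temperature, protected from light; medium: Bis-Tris buffer pH 6.0, 2.5 mM DTT, 0.005% Tween 20; signal: fluorescence, 480/540 nm; dosing: single compound dose of 20 µM, 1% DMSO final; also added: OMFP substrate, 25 µM final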
SUMO1 PPI mod – SUMO1-SIM interaction modulation; SUMO1 binding to a labelled peptide, TR-FRET, 1 h; inhibition, % at 20 µM; 360,000 tested, 0.33% active; AID 602429; in the data active = inhibition above about 37%
Each line names hits and unclear results; the compound was inactive in the other large screens. Hits are enriched below; roughly 1.7% of the tested compounds scored in any of these assays.

CC(=O)c1cccc(-c2ccnc3c2CC(C(=O)Nc2ccc(C(C)C)cc2)O3)c1 (stereo not given)	none (no result: Pemphigus Ab inh, Scp-1 inhibitor)
Cc1ccc(C)n1Cc1ccc(C(=O)O)cc1	Pemphigus Ab inh 68, Scp-1 inhibitor 114, STEP block 93
O=C(Oc1ccccc1)N1CCCC1	none
Cc1nn(-c2ccccc2)c2[nH]c(=O)c(CNc3ccc(N4CCOCC4)cc3)cc12	Pemphigus Ab inh 75.5
COc1ccc(S(=O)(=O)N(n2c(C)nnc2-n2nc(C)cc2C)S(=O)(=O)c2ccc(OC)cc2)cc1	none
CCC(C)NC(=O)Cn1c(COc2ccc(Cl)cc2Cl)nc2ccccc21 (stereo not given)	Pemphigus Ab inh -1.1
CCCCCC(=O)NC(NC(=S)NC1CCS(=O)(=O)C1)C(Cl)(Cl)Cl (stereo not given)	SUMO1 PPI mod 59
CC1=NOC(=O)/C1=C\c1ccc(-c2cccc(Cl)c2)o1	SUMO1 PPI mod 40
Cc1ccc2nc(-c3ccc4c(c3)NC(=O)CO4)cn2c1	LMPTP inh 72.5
CCOc1ccsc1C(=O)O	none
CC(NC(=O)CNC(=O)C(Cc1ccccc1)NC(=O)OCc1ccccc1)C(N)=O (stereo not given)	none
CC(C)c1cc(CNC(=O)C2CCC(=O)N(CCc3ccc(Cl)cc3)C2)on1 (stereo not given)	none
O=C(CN(C1CCCCC1)C1CCCCC1)N1CCc2ccccc2C1	Pemphigus Ab inh 41
Cc1ccc(-n2nc3c(N4CCC(C(=O)NCCc5ccco5)CC4)nnc(C)c3c2C)cc1	none
CC(C)NC(=O)C1c2ccccc2Oc2ccccc21	none
O=C(N/N=C/c1cccc([N+](=O)[O-])c1)c1cc(-c2ccc3c(c2)OCO3)n[nH]1	SUMO1 PPI mod 73
COc1ccc(NC(=O)c2ccc3c(c2)S(=O)(=O)c2ccccc2C3=O)cc1	Pemphigus Ab inh 83
O=C(CNc1cc(S(=O)(=O)N2CCOCC2)ccc1N1CCCC1)Nc1ccc(Cl)cc1	Pemphigus Ab inh inconclusive
COc1ccc(N2CCN(S(=O)(=O)c3ccc(C(=O)NC4CCCC4)cc3)CC2)cc1	Pemphigus Ab inh 75, SUMO1 PPI mod 51
Cc1cccc(NC(=O)CSc2nc(=O)n(CCCN3CCOCC3)c3c2CCCC3)c1C	none (no result: Scp-1 inhibitor)
COc1cc(/C=N/NC(=S)NCC2CCCO2)cc(OC)c1OC (stereo not given)	Pemphigus Ab inh 84
CC1(C)CC(=O)C(C=NCC2CCNCC2)=C(O)C1	none
COc1ccc(-c2nnc(NC(=O)C3=COCCO3)o2)cc1	none
CN(CC(=O)Nc1c(Cl)cccc1Cl)C(=O)c1ccc2nc[nH]c2c1	none
Cc1ncc2c(c1OC(=O)c1ccccc1)COC(C)(C)OC2	none
CCC(=O)Nc1ccc(C(=O)OCC(=O)c2cccs2)cc1	none
Cc1ccccc1NC1=C/C(=N\S(=O)(=O)c2ccc(C(=O)O)cc2)c2ccccc2C1=O	SUMO1 PPI mod 68.8
CCOC(=O)C1(CCCc2ccccc2)CCN(C(=O)c2cc(C)nn2CC)CC1	SUMO1 PPI mod 43
CC(=O)c1c(C)[nH]c(C(=O)NCc2ccc(Cl)cc2)c1C	Pemphigus Ab inh 86.8 (no result: Scp-1 inhibitor)
CSc1ccc(/C=N/NC(=O)c2cc(O)cc(O)c2)cc1	none
CCOC(=O)[C@H]1[C@H]2COc3cc(OC)ccc3[C@@H]2N2C(=O)c3cc(OC)c(OC)cc3NC(=O)[C@@]12C	Pemphigus Ab inh inconclusive
Nc1nonc1-n1nnc(C(=O)N/N=C/c2ccc(OCc3ccccc3F)cc2)c1CN1CCCCC1	Pemphigus Ab inh -3.4
CC(NC(=O)C1C2C=CC(C2)C1C(=O)O)c1ccccc1 (stereo not given)	none (no result: Pemphigus Ab inh)
CC1(C)CC(=O)C(C(O)c2ccc([N+](=O)[O-])cc2)C(C)(C)N1 (stereo not given)	none
CCCN(CC1CC1)C(=S)NC(=O)c1ccc(S(=O)(=O)N2CCOCC2)cc1	none
CC(CC(=O)OCC(=O)Nc1ccc2[nH]c(=O)[nH]c2c1)c1ccccc1 (stereo not given)	SUMO1 PPI mod 46 (no result: Pemphigus Ab inh)
Nc1nc(N)c2c(ccc3c2ccn3Cc2cccc([N+](=O)[O-])c2)n1	LMPTP inh 69 (no result: Pemphigus Ab inh, Scp-1 inhibitor)
CC(C)(C)OC(=O)N1CCC(c2cc(=O)n3[nH]cc(C(=O)Nc4ccc(F)c(Cl)c4)c3n2)CC1	SUMO1 PPI mod 50.6
O=C(Nc1ccc(C(F)(F)F)cc1)c1ccc(NC(=O)C2CCCO2)cc1 (stereo not given)	STEP block 52
Cc1ccc(-n2nc3c(N4CCC(C(=O)NCc5ccc(C)o5)CC4)nnc(C)c3c2C)cc1	LMPTP inh 65
Cc1cc(C(=O)Nc2cccc(C(=O)O)c2)c(C)o1	none
CCOC(=O)CN1C(=O)/C(=C/c2ccccc2Br)Oc2ccccc21	Pemphigus Ab inh -3.0
O=C(Nc1ccc(F)cc1)Nc1ccc([N+](=O)[O-])cn1	Pemphigus Ab inh 54
NC1=NC[C@H](Cc2ccccc2)N1CCCCC1CCCCC1	none
O=C(NC1CCCCC1)c1ccc2snnc2c1	none
CCN1/C(=C/c2ccc3cc(C)ccc3[n+]2CC)Sc2cc(C)c(C)cc21	LMPTP inh 65
O=C(Nc1ccc(-n2nncc2-c2ccco2)cc1)c1cc2ccccc2oc1=O	STEP block 45, SUMO1 PPI mod 57
COc1ccc(/C=C(\C#N)C(=O)OCC(=O)NC2CC2)cc1	Pemphigus Ab inh 58
O=c1cc(-c2ccccc2)nc(Sc2ccc([N+](=O)[O-])cc2[N+](=O)[O-])[nH]1	Pemphigus Ab inh 81
NS(=O)(=O)c1ccc(CNC(=O)c2csc3c2CCCC3)cc1	none
Cc1nn(-c2nnc(NC3CCCCC3)nn2)c(C)c1Br	none
O=C(Nc1nccs1)c1ccc(-c2cccc([N+](=O)[O-])c2)o1	Pemphigus Ab inh 64.5
O=C(N/N=C/c1ccccn1)c1ccc(N/N=C/c2ccccn2)cc1	none
CCCCN1CC(N2CCN(C)CC2)CS1(=O)=O (stereo not given)	none (no result: Pemphigus Ab inh, Scp-1 inhibitor)
Cc1nnc(C)c2c(C)n(-c3ccc4ncccc4c3)c(C)c12	LMPTP inh 53.7 (no result: Pemphigus Ab inh)
CCc1ccc(Nc2n[n+](-c3ccccc3)c(-c3c(Cl)cccc3Cl)s2)cc1	LMPTP inh 70.5
CC[n+]1ccc2cc(OC)c(OC)cc2c1Cc1ccc(OC)c(OC)c1	Scp-1 inhibitor 96
Cc1ccccc1C(=O)N(C)[C@H]1C[C@H]2c3[nH]c4ccccc4c3CCN2C(=O)[C@H]1[C@H](C)O	none (no result: Pemphigus Ab inh, Scp-1 inhibitor)
O=C(CCN1C(=O)/C(=C/c2cccc(Br)c2)SC1=S)NNC(=O)c1cccnc1	Pemphigus Ab inh 83
CCOc1cc(C)c(S(=O)(=O)Nc2ccc3cn[nH]c3c2)cc1C	none
C=CCc1cccc2cc(C(=O)Nc3ccc(S(=O)(=O)Nc4nnc(CC)s4)cc3)c(=O)oc12	Scp-1 inhibitor 101, STEP block 91
